# Data from ChEMBL document CHEMBL1155222, “Synthesis and anticancer activity of N-bis(trifluoromethyl)alkyl-N'-thiazolyl and N-bis(trifluoromethyl)alkyl-N'-benzothiazolyl ureas” (2009).
# Key:
# Assay type in all cases: functional
# [1] = test system: CCRF-CEM; assay: Anticancer activity against human CCRF-CEM cells after 48 hrs by sulforhodamine B assay
# Procedure, shortened: (§1)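 NCI 60-cell-line screen. Cells grown in RPMI 1640 with 5% FBS and 2 mM L-glutamine, plated at 5000–40,000 cells/well, and preincubated 24 h at 37 °C under 5% CO2. Compounds were taken from DMSO stocks and tested at five final concentrations, 10^-4 to 10^-8 M, for 48 h. Cells were TCA-fixed, stained with 0.4% SRB, and read at 515 nm. GI50, TGI and LC50 were derived as log molar values.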
# [2] = test system: K562; assay: Anticancer activity against human K562 cells after 48 hrs by sulforhodamine B assay; conditions: K562, 48 h; procedure, shortened: as §1
# [3] = test system: MOLT-4; assay: Anticancer activity against human MOLT4 cells after 48 hrs by sulforhodamine B assay; conditions: MOLT-4, 48 h; procedure, shortened: as §1
# [4] = test system: SR; assay: Anticancer activity against human SR cells after 48 hrs by sulforhodamine B assay
# Procedure, shortened: (§2)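 NCI 60-cell-line panel; cells grown in RPMI 1640 with 5% FBS and 2 mM L-glutamine, plated at 5000–40,000 cells/well and preincubated 24 h at 37 °C, 5% CO2. Compounds came from DMSO stocks diluted in medium with gentamicin and were tested at five final concentrations, 10^-4 to 10^-8 M, for 48 h. Cells were fixed with TCA, stained with SRB and read at 515 nm. GI50, TGI and LC50 were derived as log molar values.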
# [5] = test system: A549; assay: Anticancer activity against human A549 cells after 48 hrs by sulforhodamine B assay; conditions: A549, 48 h; procedure, shortened: as §1
# [6] = test system: EKVX; assay: Anticancer activity against human EKVX cells after 48 hrs by sulforhodamine B assay; procedure, shortened: as §1
# [7] = test system: HOP-62; assay: Anticancer activity against human HOP62 cells after 48 hrs by sulforhodamine B assay; conditions: HOP-62, 48 h; procedure, shortened: as §1
# [8] = test system: HOP-92; assay: Anticancer activity against human HOP92 cells after 48 hrs by sulforhodamine B assay; conditions: HOP-92, 48 h; procedure, shortened: as §1
# [9] = test system: NCI-H322M; assay: Anticancer activity against human NCI-H322M cells after 48 hrs by sulforhodamine B assay; procedure, shortened: as §1
# [10] = test system: NCI-H460; assay: Anticancer activity against human NCI-H460 cells after 48 hrs by sulforhodamine B assay; conditions: NCI-H460, 48 h; procedure, shortened: as §1
# [11] = test system: COLO 205; assay: Anticancer activity against human COLO205 cells after 48 hrs by sulforhodamine B assay; conditions: COLO 205, 48 h; procedure, shortened: as §1
# [12] = test system: HCC 2998; assay: Anticancer activity against human HCC2998 cells after 48 hrs by sulforhodamine B assay; conditions: HCC 2998, 48 h; procedure, shortened: as §1
# [13] = test system: HCT-116; assay: Anticancer activity against human HCT116 cells after 48 hrs by sulforhodamine B assay; conditions: HCT-116, 48 h; procedure, shortened: as §1
# [14] = test system: KM12; assay: Anticancer activity against human KM12 cells after 48 hrs by sulforhodamine B assay; conditions: KM12, 48 h; procedure, shortened: as §1
# [15] = test system: SW-620; assay: Anticancer activity against human SW620 cells after 48 hrs by sulforhodamine B assay; conditions: SW-620, 48 h; procedure, shortened: as §2
# [16] = test system: SF-268; assay: Anticancer activity against human SF268 cells after 48 hrs by sulforhodamine B assay; conditions: SF-268, 48 h; procedure, shortened: as §1
# [17] = test system: SF-295; assay: Anticancer activity against human SF295 cells after 48 hrs by sulforhodamine B assay; conditions: SF-295, 48 h; procedure, shortened: as §1
# [18] = test system: SF-539; assay: Anticancer activity against human SF539 cells after 48 hrs by sulforhodamine B assay; conditions: SF-539, 48 h; procedure, shortened: as §1
# [19] = test system: SNB-19; assay: Anticancer activity against human SNB19 cells after 48 hrs by sulforhodamine B assay; conditions: SNB-19, 48 h; procedure, shortened: as §2
# [20] = test system: U-251; assay: Anticancer activity against human U251 cells after 48 hrs by sulforhodamine B assay; conditions: U-251, 48 h; procedure, shortened: as §2
# [21] = test system: LOX IMVI; assay: Anticancer activity against human LOXIMVI cells after 48 hrs by sulforhodamine B assay; procedure, shortened: as §1
# [22] = test system: M14; assay: Anticancer activity against human M14 cells after 48 hrs by sulforhodamine B assay; conditions: M14, 48 h; procedure, shortened: as §1
# [23] = test system: SK-MEL-2; assay: Anticancer activity against human SK-MEL-2 cells after 48 hrs by sulforhodamine B assay; conditions: SK-MEL-2, 48 h; procedure, shortened: as §1
# [24] = test system: SK-MEL-28; assay: Anticancer activity against human SK-MEL-28 cells after 48 hrs by sulforhodamine B assay; conditions: SK-MEL-28, 48 h; procedure, shortened: as §1
# [25] = test system: SK-MEL-5; assay: Anticancer activity against human SK-MEL-5 cells after 48 hrs by sulforhodamine B assay; conditions: SK-MEL-5, 48 h; procedure, shortened: as §1
# [26] = test system: UACC-257; assay: Anticancer activity against human UACC257 cells after 48 hrs by sulforhodamine B assay; conditions: UACC-257, 48 h; procedure, shortened: as §2
# [27] = test system: UACC-62; assay: Anticancer activity against human UACC62 cells after 48 hrs by sulforhodamine B assay; conditions: UACC-62, 48 h; procedure, shortened: as §2
# [28] = test system: IGROV-1; assay: Anticancer activity against human IGROV1 cells after 48 hrs by sulforhodamine B assay; conditions: IGROV-1, 48 h; procedure, shortened: as §1
# [29] = test system: OVCAR-3; assay: Anticancer activity against human OVCAR-3 cells after 48 hrs by sulforhodamine B assay; conditions: OVCAR-3, 48 h; procedure, shortened: as §1
# [30] = test system: OVCAR-5; assay: Anticancer activity against human OVCAR5 cells after 48 hrs by sulforhodamine B assay; conditions: OVCAR-5, 48 h; procedure, shortened: as §1
# [31] = test system: OVCAR-8; assay: Anticancer activity against human OVCAR8 cells after 48 hrs by sulforhodamine B assay; conditions: OVCAR-8, 48 h; procedure, shortened: as §1
# [32] = test system: SK-OV-3; assay: Anticancer activity against human SKOV3 cells after 48 hrs by sulforhodamine B assay; conditions: SK-OV-3, 48 h; procedure, shortened: as §1
# [33] = test system: 786-0; assay: Anticancer activity against human 786-0 cells after 48 hrs by sulforhodamine B assay; conditions: 786-0, 48 h; procedure, shortened: as §1
# [34] = test system: CAKI-1; assay: Anticancer activity against human Caki1 cells after 48 hrs by sulforhodamine B assay; conditions: CAKI-1, 48 h; procedure, shortened: as §1
# [35] = test system: SN12C; assay: Anticancer activity against human SN12C cells after 48 hrs by sulforhodamine B assay; procedure, shortened: as §2
# [36] = test system: TK-10; assay: Anticancer activity against human TK10 cells after 48 hrs by sulforhodamine B assay; conditions: TK-10, 48 h; procedure, shortened: as §2
# [37] = test system: UO-31; assay: Anticancer activity against human UO31 cells after 48 hrs by sulforhodamine B assay; conditions: UO-31, 48 h; procedure, shortened: as §2
# [38] = test system: MCF7; assay: Anticancer activity against human MCF7 cells after 48 hrs by sulforhodamine B assay; conditions: MCF7, 48 h; procedure, shortened: as §1
# [39] = test system: NCI/ADR-RES; assay: Anticancer activity against human NCI/ADR-RES cells after 48 hrs by sulforhodamine B assay; procedure, shortened: as §1
# [40] = test system: MDA-MB-231; assay: Anticancer activity against human MDA-MB-231 cells after 48 hrs by sulforhodamine B assay; conditions: MDA-MB-231, 48 h; procedure, shortened: as §1
# [41] = Anticancer activity against human Hs 578T cells after 48 hrs by sulforhodamine B assay; procedure, shortened: as §1
# [42] = test system: MDA-MB-435; assay: Anticancer activity against human MDA-MB-435 cells after 48 hrs by sulforhodamine B assay; conditions: MDA-MB-435, 48 h; procedure, shortened: as §1
# [43] = test system: BT-549; assay: Anticancer activity against human BT549 cells after 48 hrs by sulforhodamine B assay; conditions: BT-549, 48 h; procedure, shortened: as §1
# [44] = test system: T47D; assay: Anticancer activity against human T47D cells after 48 hrs by sulforhodamine B assay; procedure, shortened: as §2
structure (smiles),measurement,setting,value
O=C(Nc1nc2ccccc2s1)NC(C(F)(F)F)C(F)(F)F,GI50,[1],33.1 µM
same,GI50,[2],25.1 µM
same,GI50,[3],29.5 µM
same,GI50,[4],25.7 µM
same,GI50,[5],26.9 µM
same,GI50,[6],20.9 µM
same,GI50,[7],38 µM
same,GI50,[8],33.9 µM
same,GI50,[9],18.2 µM
same,GI50,[10],22.4 µM
same,GI50,[11],17.8 µM
same,GI50,[12],20 µM
same,GI50,[13],16.6 µM
same,GI50,[14],29.5 µM
same,GI50,[15],33.9 µM
same,GI50,[16],29.5 µM
same,GI50,[17],23.4 µM
same,GI50,[18],26.9 µM
same,GI50,[19],35.5 µM
same,GI50,[20],24.5 µM
same,GI50,[21],22.9 µM
same,GI50,[22],19.1 µM
same,GI50,[23],22.9 µM
same,GI50,[24],35.5 µM
same,GI50,[25],15.5 µM
same,GI50,[26],20.4 µM
same,GI50,[27],24.5 µM
same,GI50,[28],38 µM
same,GI50,[29],18.2 µM
same,GI50,[30],27.5 µM
same,GI50,[31],33.9 µM
same,GI50,[32],30.9 µM
same,GI50,[33],28.8 µM
same,GI50,[34],28.8 µM
same,GI50,[35],14.1 µM
same,GI50,[36],31.6 µM
same,GI50,[37],3.24 µM
same,GI50,[38],28.2 µM
same,GI50,[39],27.5 µM
same,GI50,[40],22.4 µM
same,GI50,[41],26.9 µM
same,GI50,[42],31.6 µM
same,GI50,[43],28.2 µM
same,GI50,[44],17 µM
O=c1[nH]cc(F)c(=O)[nH]1 [FLUOROURACIL],GI50,[1],9.77 µM
same,GI50,[2],3.55 µM
same,GI50,[3],0.355 µM
same,GI50,[4],0.024 µM
same,GI50,[5],0.191 µM
same,GI50,[6],61.7 µM
same,GI50,[7],0.398 µM
same,GI50,[8],77.6 µM
same,GI50,[9],0.178 µM
same,GI50,[10],0.0562 µM
same,GI50,[11],0.158 µM
same,GI50,[12],0.0525 µM
same,GI50,[13],0.229 µM
same,GI50,[14],0.214 µM
same,GI50,[15],0.933 µM
same,GI50,[16],1.58 µM
same,GI50,[17],0.229 µM
same,GI50,[18],0.0631 µM
same,GI50,[19],3.8 µM
same,GI50,[20],0.912 µM
same,GI50,[21],0.245 µM
same,GI50,[22],0.977 µM
same,GI50,[23],56.2 µM
same,GI50,[24],1.02 µM
same,GI50,[25],0.468 µM
same,GI50,[26],3.55 µM
same,GI50,[27],0.525 µM
same,GI50,[28],1.23 µM
same,GI50,[29],0.0158 µM
same,GI50,[30],11 µM
same,GI50,[31],1.74 µM
same,GI50,[32],21.9 µM
same,GI50,[33],0.724 µM
same,GI50,[34],0.0724 µM
same,GI50,[35],0.501 µM
same,GI50,[36],1.12 µM
same,GI50,[37],1.41 µM
same,GI50,[38],0.0794 µM
same,GI50,[39],0.316 µM
same,GI50,[40],6.61 µM
same,GI50,[41],9.77 µM
same,GI50,[42],0.0724 µM
same,GI50,[43],10.7 µM
same,GI50,[44],8.13 µM
CCC(NC(=O)Nc1nc2ccccc2s1)(C(F)(F)F)C(F)(F)F,GI50,[1],23.4 µM
same,GI50,[2],23.4 µM
same,GI50,[3],29.5 µM
same,GI50,[4],17 µM
same,GI50,[5],15.8 µM
same,GI50,[6],17 µM
same,GI50,[7],17.8 µM
same,GI50,[8],19.1 µM
same,GI50,[9],25.7 µM
same,GI50,[10],21.4 µM
same,GI50,[11],16.2 µM
same,GI50,[12],19.1 µM
same,GI50,[13],18.2 µM
same,GI50,[14],20.4 µM
same,GI50,[15],20.9 µM
same,GI50,[16],17 µM
same,GI50,[17],17 µM
same,GI50,[18],18.2 µM
same,GI50,[19],20.9 µM
same,GI50,[20],17.4 µM
same,GI50,[21],18.2 µM
same,GI50,[22],18.6 µM
same,GI50,[23],15.8 µM
same,GI50,[24],17.8 µM
same,GI50,[25],17.8 µM
same,GI50,[26],20 µM
same,GI50,[27],15.5 µM
same,GI50,[28],17 µM
same,GI50,[29],16.6 µM
same,GI50,[30],19.5 µM
same,GI50,[31],18.2 µM
same,GI50,[32],17.8 µM
same,GI50,[33],20 µM
same,GI50,[34],19.1 µM
same,GI50,[35],16.2 µM
same,GI50,[36],21.9 µM
same,GI50,[37],4.68 µM
same,GI50,[38],15.8 µM
same,GI50,[39],19.5 µM
same,GI50,[40],16.2 µM
same,GI50,[41],21.4 µM
same,GI50,[42],20 µM
same,GI50,[43],18.2 µM
same,GI50,[44],15.5 µM
